# High-throughput results: PubChem, several laboratories
# An excerpt weighted towards active compounds, which were near 6.1% of everything screened.
# RAM network inh = blocks the yeast RAM network; 190,000 tested, 1.8% active; inhibition, % at 50 µM; S. cerevisiae dse1pr::URA3 reporter, 5-FOA growth OD615, 2 d; analog-sensitive cbk1-as2 kinase mutant strain;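 active = inhibition above a set limit, 3 SD over mean compound inhibition, cut at about 8.4% in these data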;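 also: 0% = DMSO-only wells with no growth and 100% = 10 µM 1-NA-PP1 full growth; inhibition rescues growth on 5-FOA so higher OD means more RAM inhibition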
# Measles CPE = protection of cells from measles virus. protection (pct of control), % at 4 µM. Measles virus-infected cells, CPE protection, absorbance. 140,000 tested, 1.5% active. AID 841; in the data active = protection mostly above about 24%, no sharp cut-off; inactive = mostly below about 26%
# Yeast life ext = yeast lifespan extension; S. cerevisiae growth with nicotinamide, OD615; deaD strain in restrictive glucose medium; inhibition of the nicotinamide effect, % at 10 µM; 130,000 tested, 0.68% active;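 active = inhibition above a set limit, placed 3 SD over the median of all compounds, cut at about 26% in these data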;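 also: 0% = nicotinamide-treated wells and 100% = cells grown without nicotinamide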
#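 Assay system: engineered S. cerevisiae DeaD replicative-lifespan strain, galactose-grown log-phase cells; Buffer or medium: CSMM-D glucose medium, restrictive; Probe or stimulus: nicotinamide 1.5 mM; Compound: single dose 10 µM compound, 0.25% DMSO; Schedule: 4 h preincubation then 48 h treatment at 30 °C; Technique: OD615 measurement.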
# hDAT+cocaine = human DAT dopamine uptake with cocaine, either direction | Q01959 | LLC-PK1 hDAT cells, [14C]-dopamine uptake with cocaine IC80; actives deviate in either direction | B-score at 10 µM | 110,000 tested, 1.3% active;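 active = Z score or B-score, a plate-position-corrected score, falls beyond the plate's 99.7% confidence bounds, in either direction; inactive = both scores lie inside the 99.7% bounds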;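 also: scored against the spread of the other compound wells on the same plate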
# Target sequence (Q01959 whole entry, looked up): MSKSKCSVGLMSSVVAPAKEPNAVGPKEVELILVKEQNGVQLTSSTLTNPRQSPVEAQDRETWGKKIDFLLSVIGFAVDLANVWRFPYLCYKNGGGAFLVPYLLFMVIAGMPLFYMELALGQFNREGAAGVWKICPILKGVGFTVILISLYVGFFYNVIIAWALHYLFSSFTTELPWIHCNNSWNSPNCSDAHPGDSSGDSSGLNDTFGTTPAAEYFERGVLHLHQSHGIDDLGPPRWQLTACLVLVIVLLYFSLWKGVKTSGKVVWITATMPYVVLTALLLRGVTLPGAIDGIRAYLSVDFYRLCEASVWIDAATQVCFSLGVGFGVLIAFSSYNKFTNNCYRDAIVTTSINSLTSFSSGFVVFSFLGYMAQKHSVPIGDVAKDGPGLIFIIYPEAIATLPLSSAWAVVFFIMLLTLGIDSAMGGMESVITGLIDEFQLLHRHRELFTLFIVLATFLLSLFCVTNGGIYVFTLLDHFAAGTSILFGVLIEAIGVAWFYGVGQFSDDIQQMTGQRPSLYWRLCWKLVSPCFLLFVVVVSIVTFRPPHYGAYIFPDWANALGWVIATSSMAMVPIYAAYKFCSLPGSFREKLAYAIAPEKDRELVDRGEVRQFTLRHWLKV
# BB579 growth dn = yeast BB579 growth reduction in restrictive medium; S. cerevisiae BB579 growth, OD615, 48 h; inhibition, % at 10 µM; 140,000 tested, 0.51% active; AID 804;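 active = inhibition above a set limit, 3 SD over the mean compound inhibition, cut at about 44% in these data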
#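 Test system: S. cerevisiae DeaD strain BB579 yeast; Medium: restrictive CSMM-D medium; Compound: one dose, 10 µM compound with 0.25% DMSO; Incubation: 4 h cell preincubation, 48 h compound exposure, 30 °C humidified; Signal: OD at 615 nm; Benchmarks: amphotericin B at 10 µg/mL as positive control.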
# WT yeast gro inh = growth inhibition of WT yeast, mitochondrial fusion screen; mitochondrial fusion phenotypic screen, WT strain; inhibition, % at 10 µM; 190,000 tested, 2.1% active; in the data active = inhibition above about 58%; tested in S. cerevisiae
# The depositor's hits bear a star; . = no result given.
SMILES,RAM network inh,Measles CPE,Yeast life ext,hDAT+cocaine,BB579 growth dn,WT yeast gro inh
Cc1[nH]nc2c1/C(=N/O)CC(c1ccccc1)C2 (stereo not given),0.2,5.5,-0.4,0.0274,2.0,-0.7
CSc1ncccc1C(=O)OCC(=O)NCc1ccc2c(c1)OCO2,4.9,.,.,.,.,-0.9
O=C(CSc1cccc[n+]1[O-])Nc1c(Br)cc([N+](=O)[O-])cc1Br,0.0,.,.,.,.,-10.2
O=C(C1=C[C@H](C2CCCCC2)C[C@H](OCc2ccc(CO)cc2)O1)N1CCN(Cc2ccccc2)CC1,0.7,.,.,1.29,.,72.0*
COc1ccc(OC)c(C(=O)NC(CC(N)=O)c2ccc(NCCN3CCOCC3)c([N+](=O)[O-])c2)c1 (stereo not given),.,.,.,-0.31,.,.
O=S(=O)(c1ccc(F)cc1)N1CN(Cc2ccco2)c2nc3ccccc3nc21,1.7,2.2,4.5,-0.0608,-74.8,63.0*
CC(C)CCn1c(=O)c2ccccc2c2ccccc2c1=O,0.8,7.1,-9.4,-0.109,-68.1,59.2*
O=C(CN1CCN(c2ccccc2)CC1)N1N=CCC1c1ccccc1 (stereo not given),2.0,3.4,12.3,-0.291,-13.7,20.0
CC(C)Oc1cccc(-c2nnc(SCC(=O)Nc3ccc4c(c3)OCCO4)n2N)c1,4.5,6.0,-15.7,0.00254,-22.8,9.4
COC(=O)c1c(N)sc2c1CC(C)(C)OC2,1.4,.,.,.,.,-4.0
CC(C)NC(=O)C1CCCN(S(=O)(=O)c2cccs2)C1 (stereo not given),0.3,13.1,-14.2,-0.0364,-32.9,-7.0
CC(C)[C@H](NC(=O)NC1CCCc2ccccc21)C(=O)O (stereo not given in full),2.9,20.5*,-6.8,-0.0868,-11.7,-12.0
CCOC(=O)c1c(NC(=O)CSc2nnc(-c3ccccc3)n2CC)sc(C(C)=O)c1C,1.7,21.5,-8.5,2.51*,-43.9,18.5
O=C1CCCC2=C1C(c1cccs1)n1nc(SCc3ccccc3F)nc1N2 (stereo not given),4.3,8.0,-0.4,2.76*,-28.3,-3.0
CCOc1cc(/C=C(/C#N)c2ccc(F)cc2)ccc1OCc1ccc(C(=O)O)o1,5.8,18.5,-10.2,1.43,-22.8,-11.9
CN(C)N=C1c2cc(S(=O)(=O)N3CCOCC3)ccc2-c2ccc(S(=O)(=O)N3CCOCC3)cc21,3.9,4.6,3.7,.,-38.7,-5.8
CCCCCCCNC(=O)C1CC(=O)N(C)C(=Nc2ccc(OC)cc2)S1 (stereo not given),9.3*,2.1,10.2,.,-27.5,10.2
COC(=O)Cc1ccc2sc(-c3ccccc3)nc2c1,1.9,11.1,-5.4,.,-10.9,39.5
CCOC(=O)c1c(C)nc2sc(C(=O)Nc3ccc(C(C)=O)cc3)c(N)c2c1-c1ccc(OC)cc1,6.2,1.0,2.2,3.6*,-42.4,6.3
CCOC(=O)c1c(NC(=O)CSc2nnc(-c3cccc(C)c3)n2CC)sc(C(C)=O)c1C,6.2,17.5,-3.1,1.57,-5.6,-3.9
CN(Cc1cccc2ccccc12)C(=O)c1cc(COc2c(F)cccc2F)on1,6.4,.,.,.,.,33.5
COC(=O)[C@H](C)NC(=O)NC1CCCc2ccccc21 (stereo not given in full),0.8,56.4*,-6.2,-0.281,-10.8,-36.2
O=C(NCc1ccco1)c1cccnc1Cl,-0.4,3.0,1.2,.,-15.7,-10.6
COc1ccc(C(=O)Nc2cc(C)c3c(=O)oc4ccccc4c3n2)cc1,3.9,4.3,-4.0,-0.246,-18.0,4.0
CC(=O)Nc1ccc(-c2csc(NC(=O)CCCc3cccs3)n2)cc1,4.2,110.2*,1.0,.,-14.5,-11.8
SMILES,RAM network inh,Measles CPE,Yeast life ext,hDAT+cocaine,BB579 growth dn,WT yeast gro inh
O=C(Nc1ccccc1Cl)NC1(C(=O)N2CCCCC2)CCCCC1,0.6,21.1,.,-1.09,9.1,-6.3
CC(C)c1nc(SCC(=O)N2CC(=O)Nc3ccccc32)c2ccccc2n1,8.2,.,.,.,.,-15.5
CCOC(=O)c1c(N)sc(C(O)(C(F)(F)F)C(F)(F)F)c1-c1ccc(Cl)cc1,-1.4,34.0,-11.6,-0.0711,51.7*,95.9*
O=C(/C=C\Nc1ccc(Br)cc1)c1cccnc1,2.1,4.4,-4.7,.,-21.0,-14.2
C=CCOC(=O)C1=C[C@@H](c2csc3ccccc23)C[C@@H](OCCCCO)O1,.,.,.,1.64,.,.
COC(=O)CNC(c1ccccc1)c1cc(C)ccc1NC(=O)c1cccc(Cl)c1 (stereo not given),-0.6,2.3,8.5,.,-66.3,70.7*
O=C(Nc1cccc([N+](=O)[O-])c1)c1[nH]ncc1Cl,4.3,18.7,-2.9,.,-18.7,3.1
CCOc1ccc(C2c3c(oc4ccccc4c3=O)C(=O)N2c2ccccn2)cc1OC (stereo not given),.,.,.,.,.,15.4
Cc1cccc(/N=C/c2c(O)ccc3oc4c(c23)CCCC4)n1,0.8,9.7,30.8*,.,-14.6,5.8
O=C(Nc1nc(-c2ccccn2)cs1)c1cc2ccccc2o1,-0.7,.,.,.,.,9.3
Cc1ccc(CN2CCN(C3CCOCC3)CC2CCO)cc1 (stereo not given),-0.5,.,.,.,.,0.0
CC(C)c1ccc(C2C3CSCC=C3C(C#N)=C(N)C2(C#N)C#N)cc1 (stereo not given),0.9,5.1,28.8*,2.03,-27.0,19.5
Cc1cc(C)n2nc(-c3sccc3-n3cccc3)cc2n1,6.2,2.7,-13.2,-2.61*,-52.2,10.7
NC(=S)NN=C1c2cc(S(=O)(=O)N3CCOCC3)ccc2-c2ccc(S(=O)(=O)N3CCOCC3)cc21,9.9*,2.7,4.0,.,-16.3,4.6
CN(C)C(=O)CCN1CCOCC1,1.6,9.8,-4.7,-0.888,-21.0,-46.0
NCCCC[C@@H](C(=O)N1CCNCC1)n1cc([C@@H](N)CO)nn1,0.5,.,.,-0.895,.,-7.4
COc1ccc(NC(=O)/C=C/c2cc(OC)c(OC)c(OC)c2)cn1,9.0*,.,.,.,.,-8.4
CCC(C)c1ccc(NC(=S)Nc2ccc(OC)cc2)cc1 (stereo not given),0.4,8.6,-2.6,.,13.6,72.2*
CCOC(=O)c1nn(-c2ccc(F)cc2)c2nc(-c3ccccc3)c(C#N)c(=O)n12,8.2,9.6,27.2*,.,-37.8,3.9
CS/C(=N\S(=O)(=O)c1cccs1)Nc1ccc(Br)cc1F,1.3,5.4,31.0*,.,-10.3,16.1
Cc1nc(N)sc1-c1nnc(SCC(=O)Nc2nccs2)n1C,0.8,3.7,1.6,0.0134,-26.0,-14.4
Cc1ccc(NNC(=O)C(=O)N2CCCCC2)cc1,-0.8,1.8,-3.4,.,-13.1,64.4*
Cc1ccc(/C=N\NC(=O)c2cc(OCC(F)(F)F)ccc2OCC(F)(F)F)cc1,3.2,5.9,-8.1,0.0249,-51.3,7.6
CC(C)c1ccc(-c2noc(C3CCCN(C(=O)c4ccc(F)cc4F)C3)n2)cc1 (stereo not given),10.4*,5.7,-11.9,-0.919,-45.9,72.3*
OCCSc1nc(-c2cccnc2)nc2ccccc12,0.5,2.9,-9.6,0.0556,15.3,-1.3
C#CCN(C)CC/C=C1\c2ccccc2CSc2ccccc21,1.2,10.1,.,0.143,-21.1,69.8*
